Measured values reported in ChEMBL document CHEMBL4138115, “An evaluation of Minor Groove Binders as anti-fungal and anti-mycobacterial therapeutics” (Eur J Med Chem, 2017).
≈ marks a conversion by molar mass, not a printed value. Calls of active or inactive are those of the source. No cut-off for these calls is given here.

Columns and labels:
[1] = tested on: Trypanosoma congolense; experiment: Antiparasitic activity against Trypanosoma congolense IL3000 after 69 hrs by Alamar blue assay; format: functional, organism-based; details: IL3000, 69 h
Outline: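 Bloodstream-form IL3000 counted electronically and seeded at 1.25 × 10⁵ trypanosomes/ml into threefold serial compound dilutions. Kept 69 h at 34 °C, 5% CO₂, then resazurin (12.5 mg per 100 mL PBS) added for 3 h. Fluorescence ex 536/em 588 nm gives EC50. Three separate assay runs.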

[2] = tested on: Trypanosoma brucei brucei; experiment: Antiparasitic activity against Trypanosoma brucei brucei Lister 427 after 48 hrs by Alamar blue assay; format: functional, organism-based; details: Lister 427, 48 h
Outline: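 Bloodstream-form Lister 427 in HMI-9 with 10% heat-inactivated FBS, counted by haemocytometer and seeded at 2 × 10⁴ cells/mL over serial compound dilutions. After 48 h at 37 °C, 5% CO₂, resazurin (0.49 mM solution in PBS) added for a further 24 h. Fluorescence ex 544/em 590 nm; EC50 from curve fit. Duplicates, at least three independent occasions.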

[3] = Lipophilicity of the compound assessed as retention time by HPLC method; format: physicochemical
Outline: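 Reverse-phase C18 HPLC with water and acetonitrile, each containing 0.1% TFA. Gradient runs from 100% water to 100% acetonitrile over 1 h; lipophilicity reported as retention time in minutes.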

[4] = tested on: Salmon testes DNA; experiment: Binding affinity to wild type salmon sperm DNA assessed as change in melting temperature at 10 uM; format: nucleic-acid assay; details: Salmonidae
[5] = tested on: Cryptococcus neoformans; experiment: Antifungal activity against Cryptococcus neoformans ATCC 208821 after 24 hrs by resazurin dye-based two-fold serial dilution assay; format: functional
[6] = tested on: Mycobacterium tuberculosis; experiment: Antimycobacterial activity against GFP labelled Mycobacterium tuberculosis H37Rv up to 14 days by fluorescence assay; format: functional
Outline: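 GFP-labelled Mtb H37Rv at 1 × 10^5 CFU/well in 7H9 broth with 10% OADC and 25 kanamycin. Two-fold compound dilutions were tested. Incubated at 37 °C without shaking.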

[7] = tested on: Staphylococcus aureus; experiment: Antibacterial activity against methicillin-resistant Staphylococcus aureus ATCC 43300 after 18 hrs by two-fold serial dilution assay; format: functional; details: ATCC 43300, 18 h
Outline: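 MRSA ATCC 43300 grown overnight in cation-adjusted Mueller Hinton broth at 37 °C, diluted 40-fold, grown 1.5–3 h to mid-log. Inoculated at 5 × 10⁵ CFU/mL into two-fold compound dilutions (final 32–0.25 range). Incubated 18 h at 37 °C without shaking; OD600 read. Inhibition normalised to media-only and untreated-bacteria controls. MIC taken as lowest concentration giving ≥80% inhibition; duplicates (n = 2).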

[8] = tested on: Candida albicans; experiment: Antifungal activity against Candida albicans ATCC 90028 after 24 hrs by resazurin dye-based two-fold serial dilution assay; format: functional; details: ATCC 90028, 24 h
[9] = Cytotoxicity against HEK293 cells reduction in cell viability after 20 hrs by resazurin dye based fluorescence assay; details: human
Outline: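 HEK-293 cells at 4000 per well in DMEM with 10% FBS, exposed to two-fold dilutions from 32 to 0.25 (final) for 20 h at 37 °C, 5% CO₂. Resazurin added (100 final) for 3 h more; fluorescence ex 560/em 590 nm. CC50 is the concentration giving 50% cytotoxicity. Duplicates.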

[10] = Selectivity index, ratio of CC50 for cytotoxicity against HEK293 cells to MIC50 for antimycobacterial activity against GFP labelled Mycobacterium tuberculosis H37Rv; format: toxicity, cell-based; details: human, read-out: Selectivity Index

Row | Structure (SMILES) | EC50 [1] [µM] | EC50 [2] [µM] | Retention_time [3] [min] | ΔTm [4] [°C] | MIC70 [5] [µg/mL] | MIC99 [6] | MIC80 [7] [µg/mL] | MIC80 [8] [µg/mL] | CC50 at 20 h [9] [µg/mL] | selectivity ratio [10] | MIC99 ([6]; 336 h) [µg/mL]
1 | CN(C)CCCNC(=O)c1cc(NC(=O)c2cc(NC(=O)c3cc(NC(=N)c4ccccc4)cn3C)cn2C)cn1C | 2.2 | > 100 | 17.8 | 11 | >32 | inactive | > 32 | > 32 |  |  | 
2 | CN(C)CCCNC(=O)c1cc(NC(=O)c2cc(NC(=O)c3cc(NC(=N)N)cn3C)cn2C)cn1C | 6.2 | > 100 | 14.2 | 5 | >32 | inactive | > 32 | > 32 |  |  | 
3 | CC(=O)Nc1cc(C(=O)Nc2cc(C(=O)Nc3cc(C(=O)NCCCN(C)C)n(C)c3)n(C)c2)n(C)c1 | 7 | > 100 | 18.3 | 5 | >32 | inactive | > 32 | > 32 |  |  | 
4 | COc1cccc(C(=N)Nc2cc(C(=O)Nc3cc(C(=O)Nc4cc(C(=O)NCCCN(C)C)n(CCC(C)C)c4)n(C)c3)n(C)c2)c1 | 1.4 | 24 | 23.8 | 5 | >32 | inactive | > 32 | > 32 | > 32 |  | 
5 | CC(C)CCc1sc(NC(=O)c2cc(NC(=O)c3cc(NC(=N)c4ccc(F)cc4)cn3C)cn2C)nc1C(=O)NCCCN(C)C | 10 | 18 | 26.2 | 9 | 4 (≈ 6.03 µM) |  | 8 (≈ 12.1 µM) | > 32 | 18 (≈ 27.1 µM) | 25 | 3.1 (≈ 4.67 µM)
6 | CC(=O)Nc1cc(C(=O)Nc2cc(C(=O)Nc3cc(C(=O)NCCCN(C)C)n(CCC(C)C)c3)n(C)c2)n(C)c1 | 6.5 | 54 | 22.8 | 3 | >32 | inactive | > 32 | > 32 |  |  | 
7 | CC(C)CCc1sc(NC(=O)c2cc(NC(=O)c3cc(NC(=N)c4ccc(Cl)cc4)cn3C)cn2C)nc1C(=O)NCCCN(C)C | 4.3 | 13 | 26.8 | 4 | 4 (≈ 5.88 µM) |  | 8 (≈ 11.8 µM) | > 32 | 10 (≈ 14.7 µM) |  | 13 (≈ 19.1 µM)
8 | COc1cccc(C(=N)Nc2cc(C(=O)Nc3cc(C(=O)Nc4nc(C(=O)NCCCN(C)C)c(CCC(C)C)s4)n(C)c3)n(C)c2)c1 | 5.8 | 17 | 26.8 | 7 | 2 (≈ 2.96 µM) |  | 1 (≈ 1.48 µM) | > 32 | > 32 |  | 25 (≈ 37 µM)
9 | CC(C)CCc1sc(NC(=O)c2cc(NC(=O)c3cc(NC(=N)c4ccccc4)cn3C)cn2C)nc1C(=O)NCCCN(C)C | 5.8 | 23 | 26.2 | 7 | 4 (≈ 6.19 µM) |  | > 32 | > 32 | > 32 |  | 25 (≈ 38.7 µM)
10 | CC(C)CCc1sc(NC(=O)c2cc(NC(=O)c3cc(NC(=N)c4cnc5ccccc5c4)cn3C)cn2C)nc1C(=O)NCCCN(C)C | 1.9 | 3.3 | 27.3 | 2 | 0.25 (≈ 0.359 µM) | inactive | 1 (≈ 1.43 µM) | > 32 | 1.2 (≈ 1.72 µM) |  | 
11 | CC(C)CCn1cc(NC(=O)c2cc(NC(=O)c3cc(NC(=N)c4cnc5ccccc5c4)cn3C)cn2C)cc1C(=O)NCCCN(C)C | 0.82 | 2.7 | 24.8 | 17 | 8 (≈ 11.8 µM) |  | 32 (≈ 47.1 µM) | > 32 | 12 (≈ 17.7 µM) |  | 25 (≈ 36.8 µM)
12 | CC(C)CCn1cc(NC(=O)c2cc(NC(=O)c3cc(NC(=N)c4ccccc4)cn3C)cn2C)cc1C(=O)NCCCN(C)C | 1.2 | 33 | 22.6 | 8 | >32 | inactive | > 32 | > 32 |  |  | 
13 | CN(C)CCCNC(=O)c1cc(NC(=O)c2cc(NC(=O)c3cc(NC(=N)c4cnc5ccccc5c4)cn3C)cn2C)cn1C | 0.6 | 5.7 | 19.7 | > 17 | 8 (≈ 12.8 µM) |  | > 32 | > 32 | > 32 |  | 25 (≈ 40.1 µM)
14 | CC(=O)Nc1cc(C(=O)Nc2cc(C(=O)Nc3nc(C(=O)NCCCN(C)C)c(CCC(C)C)s3)n(C)c2)n(C)c1 | 9.1 | 28 | 27.1 | 4 | 16 (≈ 27.4 µM) | inactive | 16 (≈ 27.4 µM) | > 32 | > 32 |  | 
15 | CC(C)CCc1sc(NC(=O)c2cc(NC(=O)c3cc(NC(=N)N)cn3C)cn2C)nc1C(=O)NCCCN(C)C | 6.1 | 15 | 23.4 | 4 | 4 (≈ 6.84 µM) | inactive | 16 (≈ 27.4 µM) | > 32 | 20 (≈ 34.2 µM) |  | 
16 | CC(C)CCn1cc(NC(=O)c2cc(NC(=O)c3cc(NC(=N)N)cn3C)cn2C)cc1C(=O)NCCCN(C)C | 5.2 | 49 | 20.1 | 4 | 32 (≈ 56.5 µM) | inactive | > 32 | > 32 | > 32 |  | 
17 | COc1cccc(C(=N)Nc2cc(C(=O)Nc3cc(C(=O)Nc4cc(C(=O)NCCCN(C)C)n(C)c4)n(C)c3)n(C)c2)c1 | 1.4 | 44 | 17.5 | 11 | >32 | inactive | > 32 | > 32 |  |  | 
18 | CC(C)CCc1sc(NC(=O)c2cc(NC(=O)c3cc(NC(=N)c4cccc(F)c4)cn3C)cn2C)nc1C(=O)NCCCN(C)C | 5.5 | 18 | 26.2 | 4 | 8 (≈ 12.1 µM) |  | 8 (≈ 12.1 µM) | > 32 | 18 (≈ 27.1 µM) | 25 | 3.1 (≈ 4.67 µM)
19 | CC(C)CCc1sc(NC(=O)c2cc(NC(=O)c3cc(NC(=N)c4cccc(Cl)c4)cn3C)cn2C)nc1C(=O)NCCCN(C)C | 5.6 | 13 | 26.9 | 5 | 2 (≈ 2.94 µM) |  | 2 (≈ 2.94 µM) | > 32 | 9.2 (≈ 13.5 µM) |  | 13 (≈ 19.1 µM)
